pEC50: −log10 of the molar value. Several values for one entry are separate records, joined by “and”; a condition that tells them apart may be missing. Equal values may be shown once. Entries after “also recorded” stand apart in the source; their conditions may differ. Read-outs that look alike come from different tables or passages of the source.
Legend:
[1] = assay type: in vivo, human; conditions: for t½: terminal elimination
Method in brief: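 Healthy males (n=5 per dose group). Vehicle stock of 20% ethanol/80% propylene glycol, diluted to 0.6 mg/ml in 5% dextrose, infused i.v. at 375 ml/h to target dose. Heparinised blood taken pre-dose, at 25/50/75% and end of infusion, then to 1440 min. Plasma methanol-precipitated, C18 HPLC-MS, calibration 0.005–5 μg/ml, LLOQ 5 ng/ml. Cmax observed; AUC0-n, Vss, CL, t½ calculated.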

[2] = assay type: in vitro ADME, human; conditions: for TQD concentration in plasma after storage: mean±SD of four determinations
Method in brief: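 Plasma was spiked at 0.1, 0.5 and 2.0 μg/ml and split into 16 aliquots per level. Four aliquots were analysed by HPLC at once as the baseline. The rest were stored 24 h, 1 month or 3 months at RT, 4°C, −20°C or −80°C, then quantified. Results are given as mean of four determinations and percent of baseline; stability criterion was 95%.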

[3] = Safety and tolerability of single i.v. doses of TQD in healthy volunteers; assay type: in vivo, human
Method in brief: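 15 healthy males were given single i.v. infusions at 4, 6 or 8 mg/kg and kept on the ward under continuous observation until 24 h after infusion end. Blood pressure, heart rate and ECG were recorded repeatedly over the first 24 h. Monitoring included clinical chemistry, coagulation, haematology and adverse events. Physical examination, vital signs, AE check, and blood and urine analysis were repeated within one week.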

[4] = system: Pgp at the human BBB; conditions: cited from earlier work
[5] = system: Pgp; conditions: 2 mg/kg dose; cited from earlier work
[6] = system: Pgp; conditions: at low concentrations; cited from earlier work
[7] = system: breast cancer resistance protein (BCRP); conditions: at low concentrations; cited from earlier work
[8] = 4 mg/kg BW i.v. infusion, individual subjects 1-5
[9] = 6 mg/kg BW i.v. infusion, individual subjects 6-10
[10] = 8 mg/kg BW i.v. infusion, individual subjects 11-15
[11] = single i.v. doses up to 8 mg/kg BW

## COc1cc2c(cc1OC)CN(CCc1ccc(NC(=O)c3cc(OC)c(OC)cc3NC(=O)c3cnc4ccccc4c3)cc1)CC2 [TQD, tariquidar]
[1]; [8]
  CL: 11.29 L/h and 7.39 L/h and 9.22 L/h and 10.11 L/h
  Vss: 530 L and 571 L and 384 L and 445 L
  tmax: 1.38 h and 1.45 h and 1.55 h and 1.40 h
  t½: 33 h and 55 h and 30 h and 31 h
[1]; [9]
  CL: 13.99 L/h and 15.15 L/h and 13.53 L/h and 11.35 L/h
  Vss: 645 L and 509 L and 680 L and 312 L and 559 L
  tmax: 2.45 h and 1.83 h and 2.23 h
  t½: 34 h and 26 h and 33 h and 16 h and 35 h
[1]; [10]
  CL: 15.41 L/h and 16.21 L/h and 20.85 L/h and 22.15 L/h
  Vss: 521 L and 667 L and 380 L and 616 L
  tmax: 2.42 h and 2.28 h and 2.70 h and 2.26 h
  t½: 21 h and 25 h and 30 h and 14 h
[1]; 8 mg/kg BW i.v. infusion, individual subjects 11-15, plasma
  Cmax: 1920 ng/mL and 1050 ng/mL and 1870 ng/mL and 1660 ng/mL
[1]; all plasma samples, 4-8 mg/kg i.v.
  concentration of possible metabolites in plasma samples: below the detection limit; also recorded: could not detect any metabolites
[1]; dose range from 2 to 8 mg/kg i.v.
  dose dependency of plasma exposure AUC0-n: largely increase linearly
[2]; 0.1 μg/ml, 4°C, 1 month
  percent of baseline: 7.2%
  TQD concentration in plasma after storage: 0.007 ± 0.001 µg/mL
[2]; 0.1 μg/ml, 4°C, 3 months
  percent of baseline: 3.1%
  TQD concentration in plasma after storage: 0.003 ± 0.000 µg/mL
[2]; 0.1 μg/ml, 4°C, 24 h
  percent of baseline: 99%
  TQD concentration in plasma after storage: 0.099 ± 0.003 µg/mL
[2]; 0.1 μg/ml, RT, 1 month
  percent of baseline: 8.6%
  TQD concentration in plasma after storage: 0.008 ± 0.000 µg/mL
[2]; 0.1 μg/ml, RT, 3 months
  percent of baseline: 3.0%
  TQD concentration in plasma after storage: 0.003 ± 0.000 µg/mL
[2]; 0.1 μg/ml, RT, 24 h
  percent of baseline: 100%
  TQD concentration in plasma after storage: 0.10 ± 0.004 µg/mL
[2]; 0.1 μg/ml, −20°C, 1 month
  percent of baseline: 73.9%
  TQD concentration in plasma after storage: 0.073 ± 0.005 µg/mL
[2]; 0.1 μg/ml, −20°C, 3 months
  percent of baseline: 40.8%
  TQD concentration in plasma after storage: 0.041 ± 0.004 µg/mL
[2]; 0.1 μg/ml, −20°C, 24 h
  percent of baseline: 100%
  TQD concentration in plasma after storage: 0.10 ± 0.002 µg/mL
[2]; 0.1 μg/ml, −80°C, 1 month
  percent of baseline: 78.1%
  TQD concentration in plasma after storage: 0.078 ± 0.006 µg/mL
[2]; 0.1 μg/ml, −80°C, 3 months
  percent of baseline: 69.1%
  TQD concentration in plasma after storage: 0.069 ± 0.005 µg/mL
[2]; 0.1 μg/ml, −80°C, 24 h
  percent of baseline: 98%
  TQD concentration in plasma after storage: 0.098 ± 0.003 µg/mL
[2]; 0.5 μg/ml, 4°C, 1 month
  percent of baseline: 11.2%
  TQD concentration in plasma after storage: 0.056 ± 0.003 µg/mL
[2]; 0.5 μg/ml, 4°C, 3 months
  percent of baseline: 3.4%
  TQD concentration in plasma after storage: 0.017 ± 0.001 µg/mL
[2]; 0.5 μg/ml, 4°C, 24 h
  percent of baseline: 102%
  TQD concentration in plasma after storage: 0.51 ± 0.023 µg/mL
[2]; 0.5 μg/ml, RT, 3 months
  percent of baseline: 1.7%
  TQD concentration in plasma after storage: 0.008 ± 0.001 µg/mL
[2]; 0.5 μg/ml, RT, 24 h
  percent of baseline: 98%
  TQD concentration in plasma after storage: 0.49 ± 0.033 µg/mL
[2]; 0.5 μg/ml, −20°C, 1 month
  percent of baseline: 77.6%
  TQD concentration in plasma after storage: 0.38 ± 0.021 µg/mL
[2]; 0.5 μg/ml, −20°C, 3 months
  percent of baseline: 36.4%
  TQD concentration in plasma after storage: 0.18 ± 0.014 µg/mL
[2]; 0.5 μg/ml, −20°C, 24 h
  percent of baseline: 99%
  TQD concentration in plasma after storage: 0.49 ± 0.014 µg/mL
[2]; 0.5 μg/ml, −80°C, 1 month
  percent of baseline: 82.3%
  TQD concentration in plasma after storage: 0.41 ± 0.030 µg/mL
[2]; 0.5 μg/ml, −80°C, 3 months
  percent of baseline: 53.9%
  TQD concentration in plasma after storage: 0.27 ± 0.023 µg/mL
[2]; 0.5 μg/ml, −80°C, 24 h
  percent of baseline: 100%
  TQD concentration in plasma after storage: 0.50 ± 0.025 µg/mL
[2]; 2.0 μg/ml, 4°C, 1 month
  percent of baseline: 9.5%
  TQD concentration in plasma after storage: 0.19 ± 0.004 µg/mL
[2]; 2.0 μg/ml, 4°C, 3 months
  percent of baseline: 5.6%
  TQD concentration in plasma after storage: 0.11 ± 0.006 µg/mL
[2]; 2.0 μg/ml, 4°C, 24 h
  percent of baseline: 98.5%
  TQD concentration in plasma after storage: 1.97 ± 0.050 µg/mL
[2]; 2.0 μg/ml, RT, 1 month
  percent of baseline: 9.1%
  TQD concentration in plasma after storage: 0.18 ± 0.003 µg/mL
[2]; 2.0 μg/ml, RT, 3 months
  percent of baseline: 2.8%
  TQD concentration in plasma after storage: 0.054 ± 0.004 µg/mL
[2]; 2.0 μg/ml, RT, 24 h
  percent of baseline: 101%
  TQD concentration in plasma after storage: 2.02 ± 0.081 µg/mL
[2]; 2.0 μg/ml, −20°C, 1 month
  percent of baseline: 75.8%
  TQD concentration in plasma after storage: 1.51 ± 0.065 µg/mL
[2]; 2.0 μg/ml, −20°C, 3 months
  percent of baseline: 48.3%
  TQD concentration in plasma after storage: 0.97 ± 0.084 µg/mL
[2]; 2.0 μg/ml, −20°C, 24 h
  percent of baseline: 99%
  TQD concentration in plasma after storage: 1.98 ± 0.075 µg/mL
[2]; 2.0 μg/ml, −80°C, 1 month
  percent of baseline: 80.6%
  TQD concentration in plasma after storage: 1.62 ± 0.068 µg/mL
[2]; 2.0 μg/ml, −80°C, 3 months
  percent of baseline: 61.5%
  TQD concentration in plasma after storage: 1.23 ± 0.056 µg/mL
[2]; 2.0 μg/ml, −80°C, 24 h
  percent of baseline: 100.5%
  TQD concentration in plasma after storage: 2.01 ± 0.064 µg/mL
[2]; 0.1, 0.5 and 2.0 μg/ml
  concentration dependency of degradation rate in plasma: No concentration dependency
[2]; 1 month, 3 months, even at −80°C
  stability in plasma on storage longer than 24 h: pronounced degradation
[2]; 24 h at RT, 4°C, −20°C and −80°C
  stability in plasma (criterion 95%): stable
[2]; one month at −20°C
  concentration remaining relative to original values: 74-78%
[2]; one month at −80°C
  concentration remaining relative to original values: 78-82%
[2]; one month of storage at RT or at 4°C
  concentration remaining relative to original concentration: approximately 10%
[3]; 15 subjects, 4-8 mg/kg i.v.
  cases of metallic taste in the mouth: five cases
[3]; during and after TQD administration
  heart rate, blood pressure and ECG: did not significantly change
[3]; single i.v. doses 4, 6, 8 mg/kg
  dose limiting toxicities: No dose limiting toxicities
[3]; [11]
  serious or severe AEs: no serious or severe AEs
  tolerability: generally well tolerated
[3]; whole study period
  blood chemistries, complete blood count and coagulation: No subject had any significant change
[4]; 8 mg/kg TQD dose, healthy subjects, PET
  increase in (R)-[11C]verapamil brain distribution: 3 fold
[4]; 8 mg/kg TQD dose, plateau in concentration-response curve
  inhibition of Pgp at the human BBB: complete inhibition
[4]; read-out: half-maximum effect concentration (EC50) for functional inhibition of Pgp at the human BBB
  pEC50: 6.17
[5]
  inhibition of Pgp-mediated rhodamine 123 efflux from CD56-positive lymphocytes: fully inhibit
[6]
  transport by Pgp: transported
[7]
  transport by breast cancer resistance protein (BCRP): transported

From publication PMC3689924 (Pharmacology, 2012)
